# ChEMBL document CHEMBL4425129, “Exploring Basic Tail Modifications of Coumarin-Based Dual Acetylcholinesterase-Monoamine Oxidase B Inhibitors: Identification of Water-Soluble, Brain-Permeant Neuroprotective Multitarget Agents” (J Med Chem, 2016)
# pIC50: −log10 of the molar value. Active and inactive are the calls of the source. The rule behind the calls is not given here.
# Key:
# [1] = Lipophilicity index, Log K of the compound at 1 mM by RP-HPLC method; format: physicochemical; settings: 1000 µM
# SH-SY5Y [2] = assay: Neuroprotective activity against rotenone-induced oxidative injury in human SH-SY5Y cells assessed as increase in cell viability at 10 uM after 24 hrs by MTT assay; format: functional, cell-based
# Procedure, shortened: (§1)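 SH-SY5Y cells incubated 24 h with compound at 1 or 10 µM together with H2O2 300 µM, oligomycin-A 10 µM or rotenone 20 µM. Viability by MTT, as % of cells given neither insult nor compound. Triplicates, three repeats; mean ± SD; two-way ANOVA with Bonferroni post hoc test.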
# SH-SY5Y [3] = assay: Neuroprotective activity against oligomycin-A-induced oxidative injury in human SH-SY5Y cells assessed as increase in cell viability at 10 uM after 24 hrs by MTT assay; format: functional, cell-based; procedure, shortened: as §1
# SH-SY5Y [4] = assay: Neuroprotective activity against H2O2-induced oxidative injury in human SH-SY5Y cells assessed as increase in cell viability at 1 to 10 uM after 24 hrs by MTT assay; format: functional, cell-based; procedure, shortened: as §1
# SH-SY5Y [5] = assay: Neuroprotective activity against rotenone-induced oxidative injury in human SH-SY5Y cells assessed as increase in cell viability at 1 uM after 24 hrs by MTT assay; format: functional, cell-based; procedure, shortened: as §1
# SH-SY5Y [6] = assay: Neuroprotective activity against oligomycin-A-induced oxidative injury in human SH-SY5Y cells assessed as increase in cell viability at 1 uM after 24 hrs by MTT assay; format: functional, cell-based; procedure, shortened: as §1
# [7] = target: T1, Amine oxidase [flavin-containing] B (Homo sapiens, UniProt P27338); assay: Inhibition of human recombinant MAOB expressed in microsomes of baculovirus-infected insect cell using kynuramine as substrate preincubated for 20 mins followed by protein addition measured after 30 mins by fluorescence assay
# T1 sequence (P27338 whole entry): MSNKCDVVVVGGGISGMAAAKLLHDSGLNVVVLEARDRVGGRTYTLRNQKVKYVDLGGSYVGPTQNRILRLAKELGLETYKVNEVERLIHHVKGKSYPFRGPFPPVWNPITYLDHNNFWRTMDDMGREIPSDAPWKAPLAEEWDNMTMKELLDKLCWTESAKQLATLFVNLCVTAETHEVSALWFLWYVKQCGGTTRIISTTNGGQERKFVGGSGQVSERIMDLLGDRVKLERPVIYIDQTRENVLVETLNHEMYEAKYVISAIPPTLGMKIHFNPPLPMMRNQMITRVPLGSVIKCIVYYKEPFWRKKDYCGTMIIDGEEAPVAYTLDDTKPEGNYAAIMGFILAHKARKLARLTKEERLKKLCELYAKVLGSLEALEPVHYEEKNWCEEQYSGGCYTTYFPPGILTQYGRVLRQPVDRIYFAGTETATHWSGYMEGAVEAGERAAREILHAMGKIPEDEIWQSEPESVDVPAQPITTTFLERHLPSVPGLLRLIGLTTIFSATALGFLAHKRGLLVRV
# [8] = target: T2, Amine oxidase [flavin-containing] A (Homo sapiens, UniProt P21397); assay: Inhibition of human recombinant MAOA expressed in microsomes of baculovirus-infected insect cell using kynuramine as substrate preincubated for 20 mins followed by protein addition measured after 30 mins by fluorescence assay
# T2 sequence (P21397 whole entry): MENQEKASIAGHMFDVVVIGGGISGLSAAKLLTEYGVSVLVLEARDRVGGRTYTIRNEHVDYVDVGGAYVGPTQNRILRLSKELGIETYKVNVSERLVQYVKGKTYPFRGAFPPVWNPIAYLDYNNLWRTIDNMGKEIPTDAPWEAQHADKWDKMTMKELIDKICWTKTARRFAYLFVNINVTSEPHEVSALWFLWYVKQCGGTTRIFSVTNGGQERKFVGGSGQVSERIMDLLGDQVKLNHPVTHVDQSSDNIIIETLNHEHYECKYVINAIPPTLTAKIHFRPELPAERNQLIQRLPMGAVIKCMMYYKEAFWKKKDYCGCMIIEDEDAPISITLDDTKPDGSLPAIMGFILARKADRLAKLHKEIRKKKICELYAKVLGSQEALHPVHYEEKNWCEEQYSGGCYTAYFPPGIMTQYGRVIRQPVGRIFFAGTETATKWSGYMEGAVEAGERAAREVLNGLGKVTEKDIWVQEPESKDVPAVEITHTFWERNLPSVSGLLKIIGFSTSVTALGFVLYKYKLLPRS
# Procedure, shortened: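 Recombinant human MAO A (baculovirus-infected insect cell microsomes) with kynuramine substrate; inhibitor preincubated 20 min at 37 °C, enzyme then added and incubated 30 min more. Fluorescence at ex/em 320/400 nm. Triplicates, three independent experiments.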
# Acetylcholinesterase = Acetylcholinesterase (Electrophorus electricus, UniProt O42275); assay: Inhibition of electric eel AChE using acetylthiocholine iodide as substrate preincubated for 20 mins followed by substrate addition measured for 5 mins by spectrophotometric Ellman's method
# [9] = target: Cholinesterase (Equus caballus) (UniProt P81908); assay: Inhibition of equine serum BChE at 10 uM using butyrylthiocholine iodide as substrate preincubated for 20 mins followed by substrate addition measured for 5 mins by spectrophotometric Ellman's method relative to control
# Procedure, shortened: (§2)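 BChE from equine serum (13 U/mg), Ellman spectrophotometric method run in 96-well format. Seven inhibitor concentrations, 10^-4 to 10^-10 M, each in triplicate. IC50 from non-linear regression of response against log(concentration). […] Mean of three independent experiments.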
# Cholinesterase = Cholinesterase (Equus caballus, UniProt P81908); assay: Inhibition of equine serum BChE using butyrylthiocholine iodide as substrate preincubated for 20 mins followed by substrate addition measured for 5 mins by spectrophotometric Ellman's method; procedure, shortened: as §2
# Homo sapiens = species on record: Homo sapiens; assay: Selectivity index, ratio of IC50 for human recombinant MAOA to IC50 for human recombinant MAOB
# SH-SY5Y [10] = assay: Cytotoxicity against human SH-SY5Y cells assessed as inhibition of cell growth after 24 hrs by MTT assay; format: cell-based
# Procedure, shortened: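 SH-SY5Y cells exposed 24 h at 37 °C to 0.1, 1, 5, 10 and 50 µM; viability read by MTT at 570 nm versus untreated cells. […] Means ± SD, n = 3.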
# [11] = Kinetic aqueous solubility of the compound in Tris-HCl buffer at pH 7.4 by turbidimetric method; format: physicochemical; settings: buffer
# Procedure, shortened: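 DMSO stocks added in portions to 50 mM Tris-HCl pH 7.4 at room temperature. Light scattering read as UV absorbance increase at 580–780 nm; solubility from a bilinear fit of absorbance versus µL DMSO. Reported as logS (mol/L), mean ± SEM of three independent assays.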
# Acetylcholinesterase, sequence (O42275 whole entry): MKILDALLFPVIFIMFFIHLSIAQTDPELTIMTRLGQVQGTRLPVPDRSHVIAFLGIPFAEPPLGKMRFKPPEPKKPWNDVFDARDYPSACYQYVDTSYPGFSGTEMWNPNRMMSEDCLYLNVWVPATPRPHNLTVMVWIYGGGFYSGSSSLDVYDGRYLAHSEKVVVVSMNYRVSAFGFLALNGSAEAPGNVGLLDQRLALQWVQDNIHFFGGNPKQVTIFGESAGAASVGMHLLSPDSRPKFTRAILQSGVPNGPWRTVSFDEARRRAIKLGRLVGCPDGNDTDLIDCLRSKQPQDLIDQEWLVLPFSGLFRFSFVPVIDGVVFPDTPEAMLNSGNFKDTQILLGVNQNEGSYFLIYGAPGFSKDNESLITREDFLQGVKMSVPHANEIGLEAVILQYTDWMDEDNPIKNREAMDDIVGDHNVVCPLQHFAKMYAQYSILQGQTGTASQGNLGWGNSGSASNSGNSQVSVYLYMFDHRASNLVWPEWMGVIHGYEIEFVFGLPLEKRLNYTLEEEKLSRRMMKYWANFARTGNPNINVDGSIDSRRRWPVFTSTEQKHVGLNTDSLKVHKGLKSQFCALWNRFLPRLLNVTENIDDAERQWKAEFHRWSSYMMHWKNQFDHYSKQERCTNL
# Cholinesterase (Equus caballus), sequence (P81908 whole entry): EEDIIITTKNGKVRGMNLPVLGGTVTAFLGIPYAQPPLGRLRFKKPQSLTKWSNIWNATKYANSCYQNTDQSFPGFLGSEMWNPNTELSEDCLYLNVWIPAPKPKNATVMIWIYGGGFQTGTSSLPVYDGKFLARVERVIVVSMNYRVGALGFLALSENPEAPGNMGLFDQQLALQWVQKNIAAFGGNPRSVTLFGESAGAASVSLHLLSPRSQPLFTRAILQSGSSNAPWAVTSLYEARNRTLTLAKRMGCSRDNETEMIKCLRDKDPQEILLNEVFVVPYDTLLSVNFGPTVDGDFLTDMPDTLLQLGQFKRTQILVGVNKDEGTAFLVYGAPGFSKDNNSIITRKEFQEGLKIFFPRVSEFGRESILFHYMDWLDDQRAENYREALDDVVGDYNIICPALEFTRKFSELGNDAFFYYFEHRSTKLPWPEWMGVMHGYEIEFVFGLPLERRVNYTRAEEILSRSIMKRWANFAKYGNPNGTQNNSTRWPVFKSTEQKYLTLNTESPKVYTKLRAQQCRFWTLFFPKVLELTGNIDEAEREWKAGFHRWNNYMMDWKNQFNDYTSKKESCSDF
# Cholinesterase, sequence (P81908 whole entry): as above
Structure (SMILES),pIC50 [7],pIC50 [8],pIC50 (Acetylcholinesterase),inhibition [9],pIC50 (Cholinesterase),further results
CN(Cc1ccccc1)Cc1ccc(COc2ccc3c(CO)cc(=O)oc3c2)cc1,,,,,,log K [1]: 1.87
Cc1c(C)c2ccc(OCC3CCCN(Cc4ccccc4)C3)cc2oc1=O (racemic),,,,,,Activity (SH-SY5Y [2]): Active; Activity (SH-SY5Y [3]): Active; Activity (SH-SY5Y [4]): Active; Activity (SH-SY5Y [5]): Active; Activity (SH-SY5Y [6]): Active
"Cc1c(C)c2ccc(OCC3CCCN(Cc4cccc(Br)c4)C3)cc2oc1=O (single isomer, unassigned; (+)) [listing 1 of 2 here]",7.59,6.27,5.49,,,
Cc1c(C)c2ccc(OC3CCN(CC(=O)c4ccccc4)CC3)cc2oc1=O,6.94,5.71,5.42,45%,,
Cc1c(C)c2ccc(OCC3CCCN(Cc4ccccc4)C3)cc2oc1=O (stereo in doubt; (+)-5b),,5.42,5.74,,5.54,
Cc1c(C)c2ccc(OCC3CCN(Cc4ccc(C#N)cc4)CC3)cc2oc1=O,6.26,5.00,5.74,27%,,
Cc1c(C)c2ccc(OCC3CCCN(Cc4ccc(S(C)(=O)=O)cc4)C3)cc2oc1=O (racemic),6.95,6.68,6.07,10%,,
Cc1c(C)c2ccc(OC3CCN(Cc4ccc(Cl)cc4)CC3)cc2oc1=O,6.06,5.80,5.81,29%,,Ratio IC50 (Homo sapiens): 2
"Cc1c(C)c2ccc(OCC3CCCN(Cc4ccccc4)C3)cc2oc1=O (single isomer, unassigned; (-))",,5.64,6.11,,5.09,
Cc1c(C)c2ccc(OCC3CCCN(Cc4cccc(Cl)c4)C3)cc2oc1=O (racemic),7.44,6.01,5.93,,5.33,Activity (SH-SY5Y [3]): inactive; Activity (SH-SY5Y [4]): Active; pIC50 (SH-SY5Y [10]): 4.89
Cc1c(C)c2ccc(OCCCN3CCc4ccccc4C3)cc2oc1=O,6.53,5.57,5.91,,6.02,
Cc1c(C)c2ccc(OCC3CCN(Cc4ccccc4)CC3)cc2oc1=O.Cl,6.98,5.62,5.78,,5.33,log K [1]: 1.98; Activity (SH-SY5Y [3]): inactive; log(Kinetic_solubility) [11]: -4.25; Activity (SH-SY5Y [6]): inactive
Cc1c(C)c2ccc(OCC3CCCN(Cc4ccc(C#N)cc4)C3)cc2oc1=O (racemic),7.47,5.35,5.55,36%,,Ratio IC50 (Homo sapiens): 133
Cc1c(C)c2ccc(OCC3CCN(C)CC3)cc2oc1=O,6.53,4.78,6.17,14%,,
Cc1c(C)c2ccc(OC3CCN(CCc4ccccc4)CC3)cc2oc1=O,5.60,4.91,5.78,,5.75,
Cc1c(C)c2ccc(OCC3CCCN(Cc4ccc(F)cc4)C3)cc2oc1=O (racemic),6.79,5.95,5.84,,5.43,Activity (SH-SY5Y [4]): Active; Activity (SH-SY5Y [5]): Active
Cc1c(C)c2ccc(OC3CCN(Cc4ccc(C#N)cc4)CC3)cc2oc1=O,6.18,5.89,6.01,48%,,Ratio IC50 (Homo sapiens): 2
"Cc1c(C)c2ccc(OCC3CCCN(Cc4cccc(Br)c4)C3)cc2oc1=O (single isomer, unassigned; (-)) [listing 1 of 2 here]",6.71,5.95,5.76,,,
Cc1c(C)c2ccc(OC3CCN(Cc4cccc(Cl)c4)CC3)cc2oc1=O,6.55,6.06,5.97,28%,,
Cc1c(C)c2ccc(OCC3CCN(Cc4cccc(Cl)c4)CC3)cc2oc1=O,7.05,6.15,5.99,,5.22,Activity (SH-SY5Y [6]): inactive
Cc1c(C)c2ccc(OCCCCN3CCc4ccccc4C3)cc2oc1=O,6.21,5.65,5.94,,5.58,
COc1ccc(CN2CCCC(COc3ccc4c(C)c(C)c(=O)oc4c3)C2)cc1OC (racemic),7.05,5.76,5.66,,5.22,Activity (SH-SY5Y [3]): inactive; pIC50 (SH-SY5Y [10]): 5.00; Activity (SH-SY5Y [6]): inactive
Cc1c(C)c2ccc(OC3CCN(C)CC3)cc2oc1=O,6.56,4.93,5.89,11%,,
"Cc1c(C)c2ccc(OCC3CCCN(Cc4cccc(Br)c4)C3)cc2oc1=O (single isomer, unassigned; (-)) [listing 2 of 2 here]",,,,26%,,
CCCCN1CCC(Oc2ccc3c(C)c(C)c(=O)oc3c2)CC1,5.85,4.62,6.00,35%,,
Cc1c(C)c2ccc(OCC3CCCN(Cc4ccc(Cl)cc4)C3)cc2oc1=O (racemic),7.30,6.09,5.54,,5.23,
Cc1c(C)c2ccc(OCC3CCCN(Cc4cccc(Br)c4)C3)cc2oc1=O (racemic),,,,30%,,Activity (SH-SY5Y [2]): Active; Activity (SH-SY5Y [3]): Active; Activity (SH-SY5Y [4]): Active; Activity (SH-SY5Y [5]): Active; Activity (SH-SY5Y [6]): Active
Cc1c(C)c2ccc(OC3CCN(Cc4ccccc4)CC3)cc2oc1=O,6.35,5.44,6.11,,5.02,
"Cc1c(C)c2ccc(OCC3CCCN(Cc4cccc(Br)c4)C3)cc2oc1=O (single isomer, unassigned; (+)) [listing 2 of 2 here]",,,,36%,,Ratio IC50 (Homo sapiens): 21
